Measurements reported in ChEMBL document CHEMBL3853309, “Lovastatin Analogues from the Soil-Derived Fungus Aspergillus sclerotiorum PSU-RSPG178” (J Nat Prod, 2016).
Activity calls are given as the source filed them. The calls are words filed in the database; no cut-off is given here.

Columns and labels:
[1] = target: T1, 3-hydroxy-3-methylglutaryl-coenzyme A reductase (Homo sapiens) (UniProt P04035); settings: 1 uM
T1 sequence (whole entry): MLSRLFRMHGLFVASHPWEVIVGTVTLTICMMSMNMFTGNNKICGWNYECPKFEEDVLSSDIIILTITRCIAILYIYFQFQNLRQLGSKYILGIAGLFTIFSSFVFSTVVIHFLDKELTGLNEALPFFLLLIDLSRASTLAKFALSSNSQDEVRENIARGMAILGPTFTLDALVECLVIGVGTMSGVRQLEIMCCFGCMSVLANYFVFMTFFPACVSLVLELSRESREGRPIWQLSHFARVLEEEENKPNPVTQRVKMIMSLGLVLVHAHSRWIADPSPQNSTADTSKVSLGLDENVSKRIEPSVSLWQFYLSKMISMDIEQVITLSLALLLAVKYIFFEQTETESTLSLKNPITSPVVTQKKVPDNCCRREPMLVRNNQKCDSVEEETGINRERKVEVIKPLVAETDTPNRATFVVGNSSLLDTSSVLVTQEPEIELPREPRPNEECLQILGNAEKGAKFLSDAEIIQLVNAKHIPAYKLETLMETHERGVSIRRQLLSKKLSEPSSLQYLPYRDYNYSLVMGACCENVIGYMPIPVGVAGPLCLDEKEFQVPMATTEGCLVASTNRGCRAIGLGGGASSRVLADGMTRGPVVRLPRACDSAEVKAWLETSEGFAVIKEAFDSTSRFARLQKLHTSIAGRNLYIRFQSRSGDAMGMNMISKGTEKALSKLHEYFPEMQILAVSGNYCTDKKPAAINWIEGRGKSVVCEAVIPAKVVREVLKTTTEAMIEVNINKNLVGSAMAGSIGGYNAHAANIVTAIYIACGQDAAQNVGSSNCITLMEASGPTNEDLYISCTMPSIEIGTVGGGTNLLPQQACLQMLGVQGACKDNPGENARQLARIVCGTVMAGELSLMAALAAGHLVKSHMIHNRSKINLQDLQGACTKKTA

[2] = Cytotoxicity against African green monkey Vero cells; assay type: toxicity, cell-based; settings: African green monkey (Chlorocebus sabaeus)
Summary of the method: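 Vero (African green monkey kidney fibroblast) cells tested in triplicate by the Hunt et al. method; ellipticine positive control.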

[3] = target: T1, 3-hydroxy-3-methylglutaryl-coenzyme A reductase (Homo sapiens); test: Inhibition of human HMGR catalytic domain at 200 uM using HMG-CoA as substrate measured every 20 secs for 10 mins relative to control
Summary of the method: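 Sigma HMG-CoA reductase kit, modified: 1× assay buffer, NADPH, HMG-CoA (800 μM final), test compound at 200 μM final; reaction started by adding human HMGR catalytic domain (0.6 μM final) at 37 °C. NADPH oxidation followed at 340 nm for 10 min, 20 s intervals.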

[4] = Cytotoxicity against human KB cells by resazurin microplate assay; assay type: functional, cell-based
Summary of the method: (§1)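 KB and MCF-7 cells assayed by resazurin microplate method; positive controls ellipticine and doxorubicin for KB, doxorubicin and tamoxifen for MCF-7.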

Plasmodium falciparum = test: Antimalarial activity against multi-drug-resistant Plasmodium falciparum K1 by microculture radioisotope technique; assay type: functional
Summary of the method: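 Parasite: P. falciparum K1 (multidrug-resistant). Growth inhibition read by a microculture radioisotope method adapted from a published protocol. Dihydroartemisinine and mefloquine served as reference standards.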

[5] = target: T1, 3-hydroxy-3-methylglutaryl-coenzyme A reductase (Homo sapiens); test: Binding affinity to human HMGR catalytic domain at 50 uM in presence of 800 to 3200 uM HMG-CoA as substrate measured every 20 secs for 10 mins
Summary of the method: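 Direct-interaction test: compound at 50 μM with HMG-CoA at 800, 1600 and 3200 μM, plus NADPH and human HMGR catalytic domain at 37 °C. Activity read at 340 nm for 10 min at 20 s intervals, reported as percent inhibition versus untreated control; n = 3.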

[6] = target: T2, 3-hydroxy-3-methylglutaryl-coenzyme A reductase (Homo sapiens, UniProt P04035); test: Inhibition of human HMGR catalytic domain using 800 uM HMG-CoA as substrate measured every 20 secs for 10 mins
T2 sequence (P04035 whole entry): T1 sequence (whole entry)
Summary of the method: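 Dose-response format of the kit assay: 1× buffer, NADPH, 800 μM HMG-CoA, graded compound concentrations, human HMGR catalytic domain 0.6 μM final added to start at 37 °C.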

[7] = Cytotoxicity against human MCF7 cells by resazurin microplate assay; assay type: functional, cell-based
Summary of the method: as §1

Compound | IC50 [2] | inhibition [3] | IC50 [4] | IC50 [7] | other results
CC[C@H](C)C(=O)O[C@H]1C[C@H](O)C=C2C=C[C@H](C)[C@H](CC[C@@H](O)C[C@@H](O)CC(=O)O)[C@H]21 |  |  |  |  | inhibition [1]: 90.4%
CC[C@H](C)C(=O)O[C@H]1C[C@@H](C)C[C@@H]2C=C[C@H](C)[C@H](CC[C@@H]3CC=CC(=O)O3)[C@@H]12 | 14.5 µM | 17.2% | 15.2 µM |  | 
O[C@@H](c1cc(C(F)(F)F)nc2c(C(F)(F)F)cccc12)[C@H]1CCCCN1 [(S,R)-MEFLOQUINE] |  |  |  |  | IC50 (Plasmodium falciparum): 0.0269 µM
C[C@H]1[C@@H](O)O[C@@H]2O[C@@]3(C)CC[C@H]4[C@H](C)CC[C@@H]1[C@@]24OO3 [ARTENIMOL] |  |  |  |  | IC50 (Plasmodium falciparum): 0.0023 µM
Cc1c2ccncc2c(C)c2c1[nH]c1ccccc12 [ELLIPTECINE] | 1 µM |  | 2.03 µM |  | 
CC[C@H](C)C(=O)O[C@H]1C[C@@H](C)[C@H](O)C2=C[C@@H](O)[C@H](C)[C@H](CC[C@@H]3CC=CC(=O)O3)[C@H]21 | 40 µM | 50% | 31.6 µM |  | Activity [5]: Active; IC50 [6]: 387 µM
CC/C(=C(\c1ccccc1)c1ccc(OCCN(C)C)cc1)c1ccccc1 [TAMOXIFEN] |  |  |  | 6.99 µM | 
COc1cccc2c1C(=O)c1c(O)c3c(c(O)c1C2=O)C[C@@](O)(C(=O)CO)C[C@@H]3O[C@H]1C[C@H](N)[C@H](O)[C@H](C)O1 [DOXORUBICIN] |  |  |  | 6.75 µM | 
CC[C@H](C)C(=O)O[C@H]1C[C@@H](C)C=C2C=C[C@H](C)[C@H](CC[C@@H]3CC=CC(=O)O3)[C@H]21 | 8.1 µM | 8.4% | 20.1 µM | 57.3 µM | 
CC[C@H](C)C(=O)O[C@H]1C[C@@H](C)C=C2C=C[C@H](C)[C@H](CC[C@@H]3C[C@@H](O)CC(=O)O3)[C@H]21 [LOVASTATIN] | 2.2 µM | 42% | 15.6 µM |  | Activity [5]: Active
CC[C@H](C)C(=O)O[C@H]1C[C@@H](C)[C@H](OC(C)=O)C2=C[C@@H](OC(C)=O)[C@H](C)[C@H](CC[C@@H]3CC=CC(=O)O3)[C@H]21 | 8.4 µM | 20.4% | 19.8 µM | 74.7 µM | 
